Among the data in ChEMBL document CHEMBL4414600, “Discovery of a Furanopyrimidine-Based Epidermal Growth Factor Receptor Inhibitor (DBPR112) as a Clinical Candidate for the Treatment of Non-Small Cell Lung Cancer” (J Med Chem, 2019) are Activity, Cmax and IC50 values, retold here.

The target of series [1] is Tyrosine-protein kinase Blk (Homo sapiens) (UniProt P51451). The series is described as follows: Binding affinity to wild-type human partial length BLK (G211 to L503 residues) expressed in bacterial expression system assessed as residual binding level at 10000 nM by Kinomescan method relative to control. The method, boiled down: (§1)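 KINOMEScan competition binding panel run at 10,000 nM compound, with results expressed as percent of control binding. S(10) is the fraction of non-mutant kinases below 10% of control, out of 395 tested.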

For series [2], the target named is T1, Cytoplasmic tyrosine-protein kinase BMX (Homo sapiens) (UniProt P51813).
T1 sequence (whole entry): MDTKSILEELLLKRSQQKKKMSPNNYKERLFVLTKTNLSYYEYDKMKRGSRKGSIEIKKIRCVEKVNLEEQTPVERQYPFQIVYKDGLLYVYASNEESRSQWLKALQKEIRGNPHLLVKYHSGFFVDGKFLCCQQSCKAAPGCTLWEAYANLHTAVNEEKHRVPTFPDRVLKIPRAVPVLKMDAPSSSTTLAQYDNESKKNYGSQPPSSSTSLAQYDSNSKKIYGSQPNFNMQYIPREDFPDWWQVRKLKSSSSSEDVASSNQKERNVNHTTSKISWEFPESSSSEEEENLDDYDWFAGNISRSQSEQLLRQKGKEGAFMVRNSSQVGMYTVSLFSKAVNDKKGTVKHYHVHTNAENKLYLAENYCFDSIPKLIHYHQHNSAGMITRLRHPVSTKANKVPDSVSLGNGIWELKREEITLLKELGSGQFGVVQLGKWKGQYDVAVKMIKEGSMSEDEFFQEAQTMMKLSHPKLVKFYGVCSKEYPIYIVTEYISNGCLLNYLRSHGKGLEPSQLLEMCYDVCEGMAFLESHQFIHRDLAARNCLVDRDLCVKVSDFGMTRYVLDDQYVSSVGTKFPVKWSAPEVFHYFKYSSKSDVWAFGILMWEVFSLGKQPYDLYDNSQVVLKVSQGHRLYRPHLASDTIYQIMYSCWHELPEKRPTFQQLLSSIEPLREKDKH
Put plainly: Binding affinity to wild-type human full length BMX (M1 to H675 residues) expressed in bacterial expression system assessed as residual binding level at 10000 nM by Kinomescan method relative to control. The method, boiled down: as §1

The target of series [3] is T2, Tyrosine-protein kinase JAK3 (Homo sapiens) (UniProt P52333).
T2 sequence (whole entry): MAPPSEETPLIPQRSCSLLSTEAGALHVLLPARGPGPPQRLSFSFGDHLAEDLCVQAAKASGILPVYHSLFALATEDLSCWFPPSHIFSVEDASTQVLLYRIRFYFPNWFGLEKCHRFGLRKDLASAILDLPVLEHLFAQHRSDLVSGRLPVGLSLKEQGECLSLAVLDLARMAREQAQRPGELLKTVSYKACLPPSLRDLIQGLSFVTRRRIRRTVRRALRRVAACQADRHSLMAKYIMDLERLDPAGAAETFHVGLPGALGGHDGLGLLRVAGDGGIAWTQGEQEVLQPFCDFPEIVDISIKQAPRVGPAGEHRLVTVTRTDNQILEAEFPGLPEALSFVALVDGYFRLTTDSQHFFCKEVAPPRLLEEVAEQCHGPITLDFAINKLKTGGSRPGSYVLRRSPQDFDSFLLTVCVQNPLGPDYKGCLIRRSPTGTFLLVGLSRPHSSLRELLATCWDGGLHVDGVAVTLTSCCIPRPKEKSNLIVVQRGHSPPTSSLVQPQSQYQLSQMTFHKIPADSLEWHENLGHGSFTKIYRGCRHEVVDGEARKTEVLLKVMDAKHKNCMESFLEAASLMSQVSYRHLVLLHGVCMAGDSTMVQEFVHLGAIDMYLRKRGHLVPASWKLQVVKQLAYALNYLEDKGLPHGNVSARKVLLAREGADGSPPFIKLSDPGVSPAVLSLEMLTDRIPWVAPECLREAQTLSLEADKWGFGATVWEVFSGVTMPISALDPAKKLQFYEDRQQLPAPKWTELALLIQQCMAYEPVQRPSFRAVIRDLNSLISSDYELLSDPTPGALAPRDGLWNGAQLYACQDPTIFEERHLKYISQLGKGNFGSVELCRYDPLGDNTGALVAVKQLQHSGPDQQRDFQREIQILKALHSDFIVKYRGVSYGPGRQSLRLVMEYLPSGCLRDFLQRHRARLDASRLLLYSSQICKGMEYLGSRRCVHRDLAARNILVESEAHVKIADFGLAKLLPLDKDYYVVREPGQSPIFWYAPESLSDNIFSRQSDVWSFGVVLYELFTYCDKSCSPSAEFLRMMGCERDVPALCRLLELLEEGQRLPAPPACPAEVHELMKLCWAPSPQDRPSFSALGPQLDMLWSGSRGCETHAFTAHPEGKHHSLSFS
Put plainly: Binding affinity to wild-type human partial length JAK3 JH1 catalytic domain (I781 to S1124 residues) expressed in mammalian expression system assessed as residual binding level at 10000 nM by Kinomescan method relative to control. The method, boiled down:
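KINOMEscan competition-binding profiling at a single concentration of 10,000 nM across a panel that included 395 non-mutant kinases. Binding is read out as percent of control. Kinases with less than 10% of control were counted as hits for the S(10) selectivity score, which is the number of non-mutant hits divided by the number of non-mutant kinases tested.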

Series [4] can be described thus: Toxicity in athymic NU-Fox1nu nude mouse xenografted with human HCC827 cells assessed as effect on body weight at 20 to 50 mg/kg, po dosed via gavage for 5 days/week for 2 consecutive weeks. Conditions: in vivo, 120 h. It is filed as organism-based. The method, boiled down: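 Male athymic NU-Fox1nu nude mice, 6–8 weeks old, were inoculated subcutaneously at the left flank with 5x10^6 HCC827 (exon 19 Del E746_A750) cells. Oral gavage began at a mean tumor size of about 500 mm³, in 1% methylcellulose/0.5% Tween 80/98.5% water, once daily on days 1-5 and 8-12. Tumor volume (V = 0.5 a × b², caliper) and body weight were tracked.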

Series [5] is described as follows: Cmax in rat at 23.6 mg/kg, po. The format is ADME, organism-based. Further details: dose 23.6 mg/kg, route oral. Conditions: in vivo. The method, boiled down: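 Rat pharmacokinetics: single IV injection at 5 mg/kg or oral dosing at 20 mg/kg (23.6 mg/kg oral for one compound). Plasma parameters t1/2, CL, Vss, AUC(0-inf), Cmax, Tmax and oral bioavailability F were derived from the concentration–time profiles.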

A short description of series [6]: Inhibition of GST-tagged human HER2 V777_G778insCG mutant mutant using poly(Glu, Tyr) 4:1 substrate incubated for 120 mins by kinase-Glo plus luminescent kinase assay. In general terms: Kinase-Glo reads ATP consumption through a luciferase reaction.

Tyrosine-protein kinase Blk (Homo sapiens), sequence (P51451 2-505 limits assumed): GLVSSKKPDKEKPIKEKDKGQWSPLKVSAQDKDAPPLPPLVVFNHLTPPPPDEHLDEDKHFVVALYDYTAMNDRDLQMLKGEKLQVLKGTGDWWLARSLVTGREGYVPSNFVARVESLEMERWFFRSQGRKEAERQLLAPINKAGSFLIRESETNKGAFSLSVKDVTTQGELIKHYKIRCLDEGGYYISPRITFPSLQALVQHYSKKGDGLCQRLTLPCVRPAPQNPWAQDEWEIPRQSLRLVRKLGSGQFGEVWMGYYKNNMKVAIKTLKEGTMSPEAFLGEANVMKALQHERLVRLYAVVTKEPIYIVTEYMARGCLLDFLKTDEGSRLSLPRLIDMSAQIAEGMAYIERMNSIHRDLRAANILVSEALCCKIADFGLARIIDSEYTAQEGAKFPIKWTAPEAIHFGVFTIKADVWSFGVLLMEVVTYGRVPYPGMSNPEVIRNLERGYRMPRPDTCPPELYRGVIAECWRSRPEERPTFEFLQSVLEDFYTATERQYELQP

The Cmax is the peak of the concentration-time curve. By IC50 is commonly meant the concentration at which inhibition is half-maximal. As to `CN(C)C/C=C/C(=O)Nc1cccc(-c2c(-c3ccccc3)oc3ncnc(N[C@H](CO)c4ccccc4)c23)c1`, the Activity was 0.25% in series [1], 4.8% in series [2], 0% in series [3] and “Non-Toxic” in series [4]. In series [5], this compound displayed a Cmax of 508 ng/mL. Besides, the IC50 in series [6] is 0.203 nM.
